# Test results reported in ChEMBL document CHEMBL3870319, “Synthesis and biological evaluation of rhein amides as inhibitors of osteoclast differentiation and bone resorption” (Eur J Med Chem, 2016).
# Active and inactive are the calls of the source. No cut-off for these calls is given here.
# What was measured:
# [1] = Cytotoxicity against C57/BL6 mouse primary BMDM assessed as cell viability at 5 uM after 2 days in presence of M-CSF by MTT assay relative to control; type: toxicity; conditions: primary bone marrow-derived macrophages (BMDM), read-out: Activity
# Procedure, shortened: (§1)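 Primary BMMs were obtained by flushing femur and tibia marrow of 4-week-old male C57BL/6 mice, culturing it overnight, then expanding the non-adherent cells with 30 ng/mL M-CSF to 90% confluence. They were seeded at 3×10^3 cells/well in full α-MEM with 30 ng/mL M-CSF. Next day, compound was added in triplicate for two days. MTT (5 mg/mL) was added for 2 h at 37°C, crystals were dissolved in DMSO, and OD was read at 570 nm. Viability is relative to untreated control (100%).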
# [2] = (§2) Inhibition of RANKL/M-CSF-induced osteoclastogenesis in C57/BL6 mouse primary BMDM assessed as reduction in TRAP activity using pNPP as substrate after 2 days by colorimetric assay; type: functional
# Procedure, shortened: (§3)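 BMMs at 3×10^3 cells/well exposed to 30 ng/mL M-CSF plus 50 ng/mL RANKL with compound in triplicate for two days. PBS-washed cells lysed 15 min at 37°C; lysate incubated 45 min with p-NPP in presence of disodium tartrate, stopped with NaOH, OD read at 405 nm, normalized to BCA protein; inhibition relative to control.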
# Mus musculus [3] = species on record: Mus musculus; assay: Cytotoxicity against C57/BL6 mouse MSC assessed as reduction in cell viability at 5 uM after 2 days in presence of M-CSF by MTT assay; type: toxicity; conditions: 48 h
# Procedure, shortened: (§4)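 MTT viability in MC3T3-E1 preosteoblasts (ATCC) or C57BL/6-derived mouse MSCs grown in α-MEM with 10% FBS and penicillin/streptomycin at 37°C, 5% CO2. Compound at indicated concentrations for 2 days, then MTT read. Viability expressed relative to control, mean ± SD of triplicates.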
# Mus musculus [4] = species on record: Mus musculus; assay: Inhibition of RANK/RANKL/NFATc1 signalling pathway in M-CSF-stimulated C57/BL6 mouse primary BMDM assessed as reduction in cathepsin K mRNA level at 5 uM by qRT-PCR analysis
# Procedure, shortened: (§5)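 BMMs treated with M-CSF and/or RANKL alone or with 5 µM compound; mRNA for NFATc1, c-fos, TRAP, MMP-9 and cathepsin K measured by SYBR Green qRT-PCR, normalized to β-actin, expressed as fold change versus control cells; mean ± S.D. of triplicate measurements per cDNA sample.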
# Mus musculus [5] = species on record: Mus musculus; assay: Inhibition of RANK/RANKL/NFATc1 signalling pathway in M-CSF-stimulated C57/BL6 mouse primary BMDM assessed as reduction in c-FOS mRNA level at 5 uM by qRT-PCR analysis; procedure, shortened: as §5
# Mus musculus [6] = species on record: Mus musculus; assay: Cytotoxicity against C57/BL6 mouse primary BMDM assessed as cell viability at 7.5 uM after 2 days in presence of M-CSF by MTT assay; type: toxicity; conditions: 48 h; procedure, shortened: as §1
# Mus musculus [7] = species on record: Mus musculus; assay: Inhibition of RANK/RANKL/NFATc1 signalling pathway in M-CSF-stimulated C57/BL6 mouse primary BMDM assessed as reduction in TRAP mRNA level at 5 uM by qRT-PCR analysis; procedure, shortened: as §5
# Mus musculus [8] = species on record: Mus musculus; assay: Cytotoxicity against mouse MC3T3-E1 cells assessed as reduction in cell viability at 5 uM after 2 days in presence of M-CSF by MTT assay; type: toxicity, cell-based; conditions: mc3t3-e1, 48 h; procedure, shortened: as §4
# BMDM [9] = assay: Inhibition of RANKL/M-CSF-induced bone resorption of osteoclast in C57/BL6 mouse primary BMDM cultured on bovine femur bone slices assessed as reduction in bone resorption area at 5 uM after 5 days by toluidine blue staining based microscopy; type: functional
# Procedure, shortened: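 BMMs seeded on bovine femur bone slices; next day induced with 30 ng/mL M-CSF plus 50 ng/mL RANKL with compound for five days, medium changed every two days. Cells fixed in 2.5% glutaraldehyde, slices stained with 0.5% toluidine blue, imaged at 200×; pit area from three random fields per slice, expressed as % of control.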
# BMDM [10] = assay: Inhibition of RANKL/M-CSF-induced osteoclastogenesis in C57/BL6 mouse primary BMDM assessed reduction in TRAP-positive multinucleated cells at 5 uM after 5 days; type: functional
# Procedure, shortened: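 Mouse C57BL/6 BMMs were adhered overnight in M-CSF medium, then cultured with 30 ng/mL M-CSF plus 50 ng/mL RANKL and compound for five days, with medium changed every two days. Cells were TRAP-stained with a leukocyte acid phosphatase kit, and TRAP-positive cells with ≥3 nuclei were counted as osteoclasts. Counts are expressed as percent of control, from at least three experiments.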
# Mus musculus [11] = species on record: Mus musculus; assay: Inhibition of RANK/RANKL/NFATc1 signalling pathway in M-CSF-stimulated C57/BL6 mouse primary BMDM assessed as reduction in NFATc1 mRNA level at 5 uM by qRT-PCR analysis; procedure, shortened: as §5
# BMDM [12] = assay: as §2; type: functional; procedure, shortened: as §3
# Mus musculus [13] = species on record: Mus musculus; assay: Inhibition of RANK/RANKL/NFATc1 signalling pathway in M-CSF-stimulated C57/BL6 mouse primary BMDM assessed as reduction in MMP9 mRNA level at 5 uM by qRT-PCR analysis; procedure, shortened: as §5
# [14] = Induction of C57/BL6 mouse primary BMDM proliferation assessed at 5 uM after 2 days by MTT assay relative to control; conditions: 48 h
# Procedure, shortened: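 BMMs from femur/tibia marrow of 4-week-old male C57BL/6 mice, expanded in α-MEM/10% FBS with 30 ng/mL M-CSF. Seeded at 3×10^3 cells/well, treated next day in triplicate for two days with M-CSF present. MTT (5 mg/mL stock) for 2 h at 37°C, crystals dissolved in DMSO, OD 570 nm; viability relative to untreated control.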
SMILES,"viability at 48 h, 5 µM [1] [%]",inhibition (INH) [2] [%],also measured
O=C(Nc1ccc(C(F)(F)F)cc1)c1cc(O)c2c(c1)C(=O)c1cccc(O)c1C2=O,57,–,–
O=C(NCCN1CCOCC1)c1cc(O)c2c(c1)C(=O)c1cccc(O)c1C2=O,15,–,–
CC(=O)Oc1cccc2c1C(=O)c1c(OC(C)=O)cc(C(=O)Nc3ccccc3)cc1C2=O,28,–,–
O=C(Nc1ccc(C(F)(F)F)cc1Cl)c1cc(O)c2c(c1)C(=O)c1cccc(O)c1C2=O,17,–,–
CC(C)(O)C1CCN(C(=O)c2cc(O)c3c(c2)C(=O)c2cccc(O)c2C3=O)CC1,92,65,–
CCN1CCN(C(=O)c2cc(O)c3c(c2)C(=O)c2cccc(O)c2C3=O)CC1,24,–,–
CC(=O)Oc1cccc2c1C(=O)c1c(OC(C)=O)cc(C(=O)Nc3ccc(C)cc3)cc1C2=O,28,–,–
CN1CCN(C(=O)c2cc(O)c3c(c2)C(=O)c2cccc(O)c2C3=O)CC1,122,0,–
CC(=O)Oc1cccc2c1C(=O)c1c(OC(C)=O)cc(C(=O)Nc3ccc(C(F)(F)F)cc3)cc1C2=O,51,–,–
O=C1c2cccc(O)c2C(=O)c2c(O)cc(C(=O)N3CCC(CO)CC3)cc21,79,85,–
O=C(Nc1ccccc1)c1cc(O)c2c(c1)C(=O)c1cccc(O)c1C2=O,53,–,–
CC1CCN(C(=O)c2cc(O)c3c(c2)C(=O)c2cccc(O)c2C3=O)CC1,103,0,–
CC(=O)Oc1cccc2c1C(=O)c1c(OC(C)=O)cc(C(=O)Nc3cc(C(F)(F)F)ccn3)cc1C2=O,37,–,–
O=C(Nc1ccc(C(F)(F)F)cn1)c1cc(O)c2c(c1)C(=O)c1cccc(O)c1C2=O,49,–,–
O=C1c2cccc(O)c2C(=O)c2c(O)cc(C(=O)N3CCC(N4CCOCC4)CC3)cc21,92,98,Activity (Mus musculus [3]): Non-Toxic; inhibition (Mus musculus [4]): Active; inhibition (Mus musculus [5]): Active; Activity (Mus musculus [6]): Non-Toxic; inhibition (Mus musculus [7]): Active; Activity (Mus musculus [8]): Non-Toxic; inhibition (BMDM [9]): Active; inhibition (BMDM [10]): Active; inhibition (Mus musculus [11]): Active; inhibition (BMDM [12]): Dose-dependent effect; inhibition (Mus musculus [13]): Active
Cc1ccc(NC(=O)c2cc(O)c3c(c2)C(=O)c2cccc(O)c2C3=O)cc1,62,–,–
CC(=O)Oc1cccc2c1C(=O)c1c(OC(C)=O)cc(C(=O)Nc3ccc(C)c(Cl)c3)cc1C2=O,75,0,–
CC(=O)Oc1cccc2c1C(=O)c1c(OC(C)=O)cc(C(=O)N3CCC(C)CC3)cc1C2=O,8,–,–
CC(=O)Oc1cccc2c1C(=O)c1c(OC(C)=O)cc(C(=O)Nc3ccc(C(F)(F)F)cn3)cc1C2=O,35,–,–
CC(=O)Oc1cccc2c1C(=O)c1c(OC(C)=O)cc(C(=O)Nc3ccc(C(F)(F)F)cc3Cl)cc1C2=O,17,–,–
Cc1cc(O)c2c(c1)C(=O)c1cc(O)cc(O)c1C2=O [EMODIN],109,45,inhibition (BMDM [10]): Active; Activity [14]: Non-Toxic
O=C(O)c1cc(O)c2c(c1)C(=O)c1cccc(O)c1C2=O [RHEIN],97,47,Activity [14]: Non-Toxic
